The nature of experiment [1]: Cytotoxicity against human SH-SY5Y cells after 48 hrs by MTT assay. The format is functional, cell-based. An outline of the steps: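 SH-SY5Y, after overnight growth, were exposed continuously to compounds for 48 h in DMEM with 10% FBS. Then PBS washes, 4 h with 0.5 mg/ml MTT in serum-free DMEM, DMSO solubilization of formazan, and OD at 570 nm.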
In experiment [2] the test system is HepG2. The experiment can be described thus: Cytotoxicity against human HepG2 cells after 48 hrs by MTT assay. Format: functional, cell-based. Particulars: HepG2, 48 h. An outline of the steps:
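HepG2 kept in MEM with 10% FBS and 1% penicillin/streptomycin at 37 °C, 5% CO2. After overnight growth, cells were exposed continuously to compounds for 48 h in MEM with 10% FBS. They were then PBS-washed and given 0.5 mg/ml MTT in serum-free DMEM for 4 h. Formazan was dissolved in DMSO and read at 570 nm.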
(In general: Formazan colour is commonly taken as a measure of viable cells.)

Experiment [3] deals with MCF7. The experiment in a line: Cytotoxicity against human MCF7 cells after 48 hrs by MTT assay. Format: functional, cell-based. Particulars: MCF7, 48 h. In short, it runs like this: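 MCF-7 cells were grown overnight, then treated continuously for 48 h with compounds in DMEM containing 10% FBS. After two PBS washes, cells got 0.5 mg/ml MTT in serum-free DMEM for 4 h. Formazan was solubilized in DMSO and OD read at 570 nm.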

Experiment [4] in a line: Cytotoxicity against human SH-SY5Y cells at 1 uM after 48 hrs by MTT assay. Format: functional. An outline of the steps: (§1)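 SH-SY5Y cells were grown overnight and treated for 48 h at the stated concentration in DMEM/10% FBS, as part of a dose-response series. After PBS washes, cells were incubated 4 h with 0.5 mg/ml MTT in serum-free DMEM. Formazan was dissolved in DMSO and read at 570 nm to give inhibition rate.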

In experiment [5] the test system is HepG2. The experiment can be described thus: Cytotoxicity against human HepG2 cells at 1 uM after 48 hrs by MTT assay. The format is functional, cell-based. An outline of the steps: (§2)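 After overnight plating, HepG2 cells (maintained in MEM/10% FBS/1% pen-strep, 37 °C, 5% CO2) were treated at a fixed compound concentration for 48 h in MEM plus 10% FBS. MTT was 0.5 mg/ml in serum-free DMEM for 4 h after PBS washes, with formazan taken up in DMSO. Absorbance at 570 nm gave percent proliferation inhibition, part of a dose-response series.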

In experiment [6] the test system is MCF7. The experiment in a line: Cytotoxicity against human MCF7 cells at 1 uM after 48 hrs by MTT assay. Format: functional, cell-based. In short, it runs like this: (§3)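 Percent proliferation inhibition of MCF-7 at a single concentration, taken from a dose-response series. Cells were plated overnight, then compound-treated for 48 h in DMEM + 10% FBS. They were washed with PBS and incubated 4 h with 0.5 mg/ml MTT in serum-free DMEM. Formazan was dissolved in DMSO and read at 570 nm.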

Experiment [7] deals with SH-SY5Y. The experiment can be described thus: Cytotoxicity against human SH-SY5Y cells at 10 uM after 48 hrs by MTT assay. The format is functional, cell-based. An outline of the steps: as §1
Experiment [8] relates to HepG2. The experiment in a line: Cytotoxicity against human HepG2 cells at 10 uM after 48 hrs by MTT assay. The format is functional, cell-based. In short, it runs like this: as §2
Experiment [9] deals with MCF7. The experiment in a line: Cytotoxicity against human MCF7 cells at 10 uM after 48 hrs by MTT assay. The format is functional, cell-based. An outline of the steps: as §3
Experiment [10] is described as follows: Cytotoxicity against human SH-SY5Y cells at 5 uM after 48 hrs by MTT assay. Format: functional. An outline of the steps: as §1
For experiment [11], the system named is HepG2. The experiment in a line: Cytotoxicity against human HepG2 cells at 5 uM after 48 hrs by MTT assay. Format: functional. Conditions: HepG2, 48 h. An outline of the steps:
as §2

Experiment [12] relates to MCF7. The experiment can be described thus: Cytotoxicity against human MCF7 cells at 5 uM after 48 hrs by MTT assay. Format: functional. Conditions: MCF7, 48 h. In short, it runs like this:
as §3

SMILES strings stand for the structures. Active and inactive are the calls of the source. The calls are words filed in the database; no cut-off is given here.

Consider `[O-][S+](CCC(F)(Cl)C(F)(F)Cl)c1nc2ccc(Cl)cc2s1` (stereo unspecified), for which the IC50 (usually the midpoint of a concentration-inhibition curve) in [1] came to 2.1 µM; in experiment [2], 6.9 µM; in experiment [3] it was 12.2 µM. Also, 1 µM produced 50% inhibition in experiment [4]. The inhibition entry in [5] and in experiment [6] was “inactive” each time.

For `O=S(=O)(CCC(F)=C(F)F)c1nc2ccccc2[nH]1`, the 50% inhibitory concentration (IC50) in experiment [1], in experiment [2] and in [3] was > 120 µM each time.

As to `CC(C)(c1nccs1)C(C#N)C#N`, the IC50 in experiment [1], in experiment [2] and in experiment [3] was > 120 µM in each case.

For `FC(F)=C(F)CCSc1nccs1`, the half-inhibitory concentration (IC50) in [1], in experiment [2] and in [3] was > 120 µM throughout.

Take `O=S(=O)(CCC(F)=C(F)F)c1ccccn1`: the IC50 in [1], in experiment [2] and in experiment [3] was > 120 µM throughout.

Regarding `FC(F)=C(F)CCSc1nc2ccc(OC(F)F)cc2[nH]1`, the 50% inhibitory concentration (IC50) in experiment [1], in experiment [2] and in [3] was > 120 µM in each case.

Turning to `FC(F)=C(F)CCSc1nc2ccccc2[nH]1`, the IC50 in experiment [1], in experiment [2] and in experiment [3] was > 120 µM each time.

As for `[O-][S+](CCC(F)=C(F)F)c1ncc(-c2ccncc2)s1` (stereo unspecified), the IC50 in experiment [1], in experiment [2] and in [3] was > 120 µM each time.

`O=S(=O)(CCC(F)(Cl)C(F)(F)Cl)c1nc2ccccc2s1` (stereo unspecified): the IC50 was 4.5 µM in [1], 4.5 µM in [2] and 10.1 µM in [3].

For the molecule `FC(F)=C(F)CCSc1ccccn1`, the IC50 in [1], in experiment [2] and in experiment [3] was > 120 µM in each case.

`[O-][S+](CCC(F)(Cl)C(F)(F)Cl)c1nc2ccccc2s1` (stereo unspecified): the IC50 in experiment [1] amounted to 41.5 µM; in experiment [2], 13.5 µM; in experiment [3], 17.1 µM. In addition, the result in experiment [7], in experiment [8] and in [9] was Active.

For `N#CC(C#N)Cc1nccs1`, the 50% inhibitory concentration (IC50) in experiment [1], in experiment [2] and in experiment [3] was > 120 µM throughout.

For `O=S(=O)(CCC(F)(Cl)C(F)(F)Cl)c1nc2ccc(Cl)cc2s1` (stereo unspecified), the concentration for half-maximal inhibition (IC50) in experiment [1] was found to be 6 µM; in experiment [2] it was 6.1 µM; in experiment [3] it was 8.4 µM.

On to `CC(c1nccs1)C(C#N)C#N` (stereo unspecified), for which the IC50 in [1], in experiment [2] and in [3] was > 120 µM throughout.

`N#CC(C#N)(CCC(F)=C(F)F)Cc1nccs1`: the IC50 in experiment [1], in [2] and in [3] was > 120 µM each time.

`CC(=C(C#N)C#N)c1nccs1`: the IC50 turned out to be 68.8 µM in experiment [1], 105 µM in experiment [2] and 110 µM in experiment [3].

As to `[O-][S+](CCC(F)=C(F)F)c1nccs1` (stereo unspecified), the IC50 in [1], in experiment [2] and in experiment [3] was > 120 µM each time.

Regarding `O=S(=O)(CCC(F)=C(F)F)c1nccs1`, the IC50 in [1], in experiment [2] and in experiment [3] was > 120 µM each time.

As to `CC(=O)O[C@H]1C(=O)[C@@]2(C)[C@H]([C@H](OC(=O)c3ccccc3)[C@]3(O)C[C@H](OC(=O)[C@H](O)[C@@H](NC(=O)c4ccccc4)c4ccccc4)C(C)=C1C3(C)C)[C@]1(OC(C)=O)CO[C@@H]1C[C@@H]2O` [PACLITAXEL], the IC50 worked out at 0.045 µM in [2] and 0.032 µM in experiment [3].

On to `FC(F)=C(F)CCSc1nnc(S)s1`, for which the half-inhibitory concentration (IC50) in experiment [1], in experiment [2] and in [3] was > 120 µM each time.

Regarding `N#CC(C#N)=Cc1nccs1`, the half-inhibitory concentration (IC50) in experiment [1], in [2] and in [3] was > 120 µM in each case.

In the case of `c1ccc2sc(SNC3CCCCC3)nc2c1`, the half-maximal inhibitory concentration (IC50) in [1] was > 120 µM; in experiment [2], 55 µM; in [3], 89.2 µM.

`FC(F)(Cl)C(F)(Cl)CCSc1nc2ccc(Cl)cc2s1` (stereo unspecified): the IC50 in experiment [1], in experiment [2] and in experiment [3] was > 120 µM in each case.

Take `O=S(=O)(CCC(F)=C(F)F)c1nc2ccc(OC(F)F)cc2[nH]1`: the half-maximal inhibitory concentration (IC50) in [1], in experiment [2] and in experiment [3] was > 120 µM throughout.

As for `Cn1c(SCCC(F)=C(F)F)nc(-c2ccncc2)cc1=O`, the IC50 in [1], in [2] and in [3] was > 120 µM each time.

Take `FC(F)=C(F)CCSc1ncc(Cl)s1`: the IC50 in [1], in experiment [2] and in [3] was > 120 µM throughout.

For the molecule `O=S(=O)(CCC(F)=C(F)F)c1ncc(-c2ccncc2)s1`, the half-inhibitory concentration (IC50) in experiment [1], in experiment [2] and in [3] was > 120 µM throughout.

On to `c1ccc2sc(SSc3nc4ccccc4s3)nc2c1` [BENZOTHIAZYL DISULFIDE], for which the half-maximal inhibitory concentration (IC50) in experiment [1], in experiment [2] and in experiment [3] was > 120 µM each time.

`CC(c1nccs1)C(C#N)(C#N)CCC(F)=C(F)F` (stereo unspecified): the IC50 in [1], in experiment [2] and in [3] was > 120 µM throughout.

`c1ccc2sc(SN(C3CCCCC3)C3CCCCC3)nc2c1`: the IC50 was 69.1 µM in experiment [1], > 120 µM in experiment [2] and > 120 µM in experiment [3].

Consider `FC(F)=C(F)CCSc1nc2ccccc2o1`, for which the IC50 in [1], in experiment [2] and in [3] was > 120 µM each time.

Take `FC(F)(Cl)C(F)(Cl)CCSc1nc2ccccc2s1` (stereo unspecified): the IC50 in experiment [1], in experiment [2] and in experiment [3] was > 120 µM in each case.

With `[O-][S+](CCC(F)=C(F)F)c1nc2ccccc2[nH]1` (stereo unspecified), the IC50 in experiment [1], in [2] and in experiment [3] was > 120 µM in each case.

For `[O-][S+](CCC(F)=C(F)F)c1nc2ccccc2s1` (stereo unspecified), the results for the half-inhibitory concentration (IC50) in [1], in [2] and in experiment [3] were 7 µM, 4.7 µM and 8.6 µM, respectively.

For `FC(F)=C(F)CCSc1nc2ccccc2s1`, the 50% inhibitory concentration (IC50) in experiment [1], in experiment [2] and in experiment [3] was > 120 µM each time.

For `[O-][S+](CCC(F)=C(F)F)c1nc2ccccc2o1` (stereo unspecified), the values for the half-maximal inhibitory concentration (IC50) in experiment [1], in experiment [2] and in experiment [3] were 0.4 µM, 5.6 µM and 4.5 µM, respectively. Besides, the inhibition (as a rule, how much of the control response was suppressed) at 5 µM in experiment [10] amounted to 60%; in experiment [11] it was 60%; in [12], 20%.

As to `O=S(=O)(CCC(F)=C(F)F)c1nc2ccccc2s1`, the values for the IC50 in experiment [1], in experiment [2] and in experiment [3] were 2.64 µM, 3.71 µM and 7.2 µM, respectively. For the same molecule, in experiment [4], the inhibition at 1 µM amounted to 50%. For the same molecule, the inhibition entry in experiment [5] and in experiment [6] was “inactive” each time.

On to `FC(F)=C(F)CCSc1ncc(-c2ccncc2)s1`, for which the half-inhibitory concentration (IC50) in [1], in experiment [2] and in experiment [3] was > 120 µM in each case.

In turn, `COc1ccc2c(c1OC)C(=O)O[C@@H]2[C@H]1c2c(cc3c(c2OC)OCO3)CCN1C` [NOSCAPINE] came in with a 50% inhibitory concentration (IC50) in [1] of 80.3 µM.

The values are drawn from ChEMBL document CHEMBL3414424, “Fluoroalkane thioheterocyclic derivatives and their antitumor activity” (Eur J Med Chem, 2015).
